Consider 97 compounds from ChEMBL document CHEMBL4513216, “Probing the Open Global Health Chemical Diversity Library for Multistage-Active Starting Points for Next-Generation Antimalarials” (ACS Infect Dis, 2020).

The structures appear in SMILES notation.

A short description of the data set: Toxicity liver stage against HepG2, at 10uM. The format is cell-based. Also noted: test concentration 10 uM, cell line HepG2-A16-CD81EGFP. The settings on record: human, HepG2-A16-CD81EGFP cells; read-out: INHIBITION
Put shortly:
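Uninfected HepG2-A16-CD81EGFP cells, 3 × 10^3 per well, 1536-well, plated on prespotted compound at 10 μM final, parasite-free screening media added to match infected plates; puromycin 10 μM positive, DMSO 0.5% negative; run in parallel with 48 h PbLuc assay at 37 °C, 5% CO2; viability by CellTiter-Glo luminescence, normalized to controls.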
Regarding `CC(C)Oc1cccc(C(=O)C2CCCN(C(=O)c3ccnn3C)C2)c1` (configuration not stated), the cytotoxicity at 10 µM amounted to 1.3%. The value for `O=C(NC(c1ccccc1)c1cccnc1)C1CC1` (configuration not stated) was 2.99%; that for `O=C(NC(c1ccc(Cl)cc1)c1cccnc1)C1CC1` (configuration not stated) was -3.94%; that for `Cn1nc(C(=O)N2CCC(Oc3ccc(C#N)cn3)CC2)ccc1=O` was -3.33%. As for `COCCNC(=O)c1ccc2ccc(N(C)CC3CC3)n2c1`, the cytotoxicity at 10 µM was determined as 0.375%. The value for `Cn1ccc2c(cnc3nc(-c4ccncc4)nn32)c1=O` was -4.17%; that for `Cn1cc(CNS(=O)(=O)c2cc(F)ccc2F)cn1` was -0.439%. With `Cc1nc2[nH]cnc(Nc3ccn(C)n3)c-2n1`, the cytotoxicity at 10 µM came to 18.2%. As to `Cc1cn[nH]c1C1COCCN1Cc1cscn1` (configuration not stated), the cytotoxicity at 10 µM was found to be 2.67%. For `O=S1(=O)NC(c2ccnc(N3CCCCC3)n2)=Nc2ccccc21`, the cytotoxicity at 10 µM is 18.3%. With `COCCNc1ncc(-c2cccc(F)c2)c(-c2nccn2C)n1`, the cytotoxicity at 10 µM was 13.4%. On to `COc1cccc(CN2CCC(Cc3cnc(CN(C)C)cn3)CC2)c1`, for which the cytotoxicity at 10 µM is -2.82%. With `O=C1CN(C(=O)CCn2c(C(F)(F)F)cc3cccnc32)CCN1`, the cytotoxicity at 10 µM is -13%.

Consider `Cc1nc(Nc2nnc(C)s2)cc(C2CCCN2c2ccncn2)n1` (configuration not stated), for which the cytotoxicity at 10 µM is -14.3%. On to `Cc1cccc(C(=O)N2C[C@@H]3CC[C@H](Oc4cccc(F)c4)[C@@H]3C2)n1`, for which the cytotoxicity at 10 µM is -14.7%. As to `CC(C)CCN1CCC2(CC1)NCc1ccccc1NC2=O`, the cytotoxicity at 10 µM was found to be 3.46%. For the compound `CN(C)S(=O)(=O)NC1CC(=O)N(c2ccccc2Cl)C1` (configuration not stated), the cytotoxicity at 10 µM came to 3.57%. Regarding `CC(C)(C)CNC(=O)c1ccc(C(=O)O)cc1`, the cytotoxicity at 10 µM was -8.17%.

Take `COc1ccc(CNc2nc(C3CC3)no2)cc1OC`: the cytotoxicity at 10 µM stood at 4.44%.

On to `Cc1[nH]nc2ncc(C(=O)N3CCN(CC(O)C(C)(C)C)CC3)cc12` (configuration not stated), for which the cytotoxicity at 10 µM was found to be 4.41%. `O=C(NCCc1cc(F)ccc1F)NC(CO)c1ccccc1` (configuration not stated): the cytotoxicity at 10 µM is 8.78%.

With `COc1ccccc1NC(=O)CC(C)NCc1scnc1C` (configuration not stated), the cytotoxicity at 10 µM is 0.686%.

With `Cc1cc(C)c(CNC(=O)NCCNc2ncccn2)c(=O)[nH]1`, the cytotoxicity at 10 µM is -49.4%. Consider `COC(=O)c1oc(CNC(C)(C)c2ccc3c(c2)OCO3)cc1C`, for which the cytotoxicity at 10 µM is 4.47%. As for `CCCNC(=O)NCc1nc(C)c(C)o1`, the cytotoxicity at 10 µM turned out to be 5.19%. Take `CC1CN(C(=O)C2(c3ccc(F)cc3F)CCOCC2)CCO1` (configuration not stated): the cytotoxicity at 10 µM was -4.84%. On to `Cc1ccc(-n2cnnn2)cc1NCC(=O)Nc1cc(F)ccc1F`, for which the cytotoxicity at 10 µM worked out at 6.23%.

Turning to `O=S(=O)(CCN1CCCCC1Cn1cccn1)c1ccccc1` (configuration not stated), the cytotoxicity at 10 µM was -8.66%.

Turning to `FC(F)(F)C1CCc2nnc(CNCc3cccs3)n2C1` (configuration not stated), the cytotoxicity at 10 µM was determined as 2.9%. In the case of `NC(=O)CCCNC(=O)c1cc(Br)c2c(c1)OCCO2`, the cytotoxicity at 10 µM was 9.31%.

With `CCN(CC)C(=O)CCCNC(=O)Cc1nc(-c2ccco2)oc1C`, the cytotoxicity at 10 µM was 1.57%. Consider `Cc1cc(C2CN(CC(=O)NCc3ccco3)CCO2)ccc1F` (configuration not stated), for which the cytotoxicity at 10 µM was determined as 4.29%. In the case of `Cc1cc(C)n(-c2ccc(N3CCCSCC3)nc2)n1`, the cytotoxicity at 10 µM was -2.08%.

Regarding `Cc1cc(Br)oc1C(=O)N1CCC(N(C)C)CC1`, the cytotoxicity at 10 µM was -4.71%. With `COc1ccc(-c2nc(CN3CC(n4cccn4)C3)no2)cc1`, the cytotoxicity at 10 µM is -3.08%. As to `COCCN(Cc1cccnc1)S(=O)(=O)c1ccc(F)cc1C`, the cytotoxicity at 10 µM is -5.06%. For `CCCS(=O)(=O)N1CCC(Oc2ccc(C#N)cc2)CC1`, the cytotoxicity at 10 µM was found to be 3.82%. For the compound `CN1CC(NC(=O)CCCc2cc(Cl)sc2Cl)CCC1=O` (configuration not stated), the cytotoxicity at 10 µM is -5.01%. Take `CCc1nc(C(=O)N2CCN(C(=O)CCc3ccccc3)CC2)c[nH]1`: the cytotoxicity at 10 µM was found to be 5.92%.

With `COc1cccc(CN(C)Cn2nc(C(C)(C)C)ccc2=O)c1`, the cytotoxicity at 10 µM came out at 1.12%. With `CCc1ncncc1C(=O)Nc1ccc2ccn(CCN(C)C)c2c1`, the cytotoxicity at 10 µM is 6.11%.

`Cc1n[nH]c(C)c1NC(=O)CN(CC(O)c1ccc(F)cc1)C1CC1` (configuration not stated): the cytotoxicity at 10 µM is -7.3%. As for `CCC(NC(=O)NCc1cc(Cl)ccc1OC)c1noc(C)n1` (configuration not stated), the cytotoxicity at 10 µM was determined as 4.06%.

Take `CCOc1ccc(OC2CCCN(c3cnn(C)c3)C2=O)cc1` (configuration not stated): the cytotoxicity at 10 µM was 0.118%.

Turning to `CCN1CCOC(CNc2nccc(OC)n2)C1` (configuration not stated), the cytotoxicity at 10 µM was -0.572%. As for `CCC(SC)C(=O)N1CCC(n2ccnn2)CC1` (configuration not stated), the cytotoxicity at 10 µM was -41.5%. On to `c1ccc(CN2CCC(NCCc3ccc4c(c3)CCO4)CC2)nc1`, for which the cytotoxicity at 10 µM turned out to be 3.73%. For `CCSCCC(=O)NC1CCN(C(C)c2ccccc2)CC1` (configuration not stated), the cytotoxicity at 10 µM was -1.22%. As to `CCOCCC(=O)N1CC(=O)Nc2cc(Br)ccc21`, the cytotoxicity at 10 µM was 6.87%. With `Cc1cnn(C2CN(Cc3nnc(-c4ccccc4Cl)o3)C2)c1`, the cytotoxicity at 10 µM is -2.76%. As for `CCC(C)(C)CC(=O)NC(C)C(=O)Nc1ccc(-n2cncn2)cc1` (configuration not stated), the cytotoxicity at 10 µM was 3.47%. Take `COc1ccccc1N1CCC(CNCc2c(C)nn(C)c2OC)C1` (configuration not stated): the cytotoxicity at 10 µM was 5.28%.

With `COCCOCC(=O)N(C)Cc1ccc(OCc2cccs2)cc1`, the cytotoxicity at 10 µM was 4.38%. With `O=S(=O)(CC1CCCCO1)Nc1cc(F)ccc1-n1cccn1` (configuration not stated), the cytotoxicity at 10 µM amounted to 7.71%.

In the case of `COC[C@@H]1CCC[C@]12CN(S(=O)(=O)c1cn(C)cn1)CCO2`, the cytotoxicity at 10 µM was 4.06%. Regarding `Cn1c2c(c(=O)n1C)CN(C(=O)c1ccncc1F)CCC2`, the cytotoxicity at 10 µM is -95%. With `Cc1cnc(N2CCOC3(COCCN(c4nccs4)C3)C2)nc1` (configuration not stated), the cytotoxicity at 10 µM is -114%.

As for `COCC(=O)NCc1cc(=O)n2c(n1)CN(Cc1cccs1)CCC2`, the cytotoxicity at 10 µM is -96.5%.

Turning to `Nc1ccnc(N2CCCC(CCc3ccccc3)(C(=O)O)C2)n1` (configuration not stated), the cytotoxicity at 10 µM worked out at 3.33%. As to `CN(CCO)Cc1nnc(C2CCN(C(=O)c3cccn3C)CC2)n1C`, the cytotoxicity at 10 µM is -0.537%. With `c1ccc2c(c1)CN(c1ncnc3c1CCNC3)CCO2`, the cytotoxicity at 10 µM is 3.13%.

On to `COc1ccccc1CCC(=O)N1CCCC(OCc2cccnc2)C1` (configuration not stated), for which the cytotoxicity at 10 µM turned out to be 2.98%. The value for `Cc1nnc(N2CCCC(C(=O)c3cccc(Cl)c3)C2)o1` (configuration not stated) was 6.14%; that for `Cc1cccnc1CCNCC1(O)CCCN(CC2CCCCC2)C1=O` (configuration not stated) was -203%; that for `O=C(NCc1noc(C2CCCO2)n1)c1cn2ccsc2n1` (configuration not stated) was -3.77%. On to `CC(C)(C)SCCNC(=O)[C@@]12CNC[C@@H]1CN(S(C)(=O)=O)C2`, for which the cytotoxicity at 10 µM was 0.251%. The value for `O=C(N1CCC2(CC1)[C@H](O)C[C@@H]2O)C1(c2ccccc2F)CC1` was 6.1%; that for `CNCCNc1ccc(-c2nc(-c3cccc(OC)c3OC)no2)cn1` was -2.4%; that for `CC(C)(O)c1cn(C2CCN(c3ncccc3Cl)CC2)nn1` was -46.4%. Take `Cc1cnccc1N1CCN(C[C@]2(O)CCCN3CCCC[C@@H]32)CC1`: the cytotoxicity at 10 µM came out at 10.4%.

With `COc1ccc(Cc2c(O)nc(SC)n(-c3ccccc3)c2=O)cc1`, the cytotoxicity at 10 µM worked out at 1.76%.

As for `CCn1nc(CC(C)C)cc1C(=O)N1CCC(n2cnnc2)CC1`, the cytotoxicity at 10 µM was -7.71%.

Consider `OCC1CCCCN1CCCNCc1cc(O)c2cc(F)ccc2n1` (configuration not stated), for which the cytotoxicity at 10 µM was -39.2%. Turning to `Fc1ccc(CN2CCCC3(CCN(Cc4ncc[nH]4)C3)C2)cc1F` (configuration not stated), the cytotoxicity at 10 µM was -12%. As for `Cc1cccc(-c2ncc(CNC(C)Cc3ncccc3C)cn2)c1` (configuration not stated), the cytotoxicity at 10 µM is -13.2%. Regarding `Cc1nc(CC(=O)N(CCN2CCOCC2)Cc2ccco2)c(C)s1`, the cytotoxicity at 10 µM was -3.71%. The value for `CCOc1ncccc1C(=O)N1CCN(C)C2(CCN(C)CC2)C1` was -0.351%; that for `CCCOC1CCCN(C(=O)c2ccc(S(N)(=O)=O)cc2)C1` (configuration not stated) was -13.6%; that for `O=C(c1cnccn1)N1CCN(Cc2cscn2)CC1` was -8.36%.

Turning to `CCn1cc(NC(=O)NCC(c2ccsc2)N(C)C)cn1` (configuration not stated), the cytotoxicity at 10 µM is -8.01%.

Regarding `COCCOc1ccc(CNCC2CNc3cc(C)nn3C2)cn1` (configuration not stated), the cytotoxicity at 10 µM is -10.7%. In the case of `CCN1CCOC(CNCc2ccccc2OCc2ccccn2)C1` (configuration not stated), the cytotoxicity at 10 µM is -10.1%. With `CCOc1cc(C(=O)N2CCCC(c3cc(C(N)=O)[nH]n3)C2)ccn1` (configuration not stated), the cytotoxicity at 10 µM is -7.37%.

As for `O=c1[nH]c(CCN2CCCC(Cn3cncn3)C2)nc2ccccc12` (configuration not stated), the cytotoxicity at 10 µM was -8.62%. Next, `Cc1cc(C)n(CC2CN(Cc3nc(-c4ccoc4)no3)CCO2)n1` (configuration not stated): -8.13%; `CCN1C(=O)CCC12CCC(NC(=O)NCc1cccnc1)CC2` (configuration not stated): -104%; `Cc1ccc2c(n1)N(C)CCN(CCN1CCCC1)C2`: -8.84%.

For `COCCN1CCCC12CCN(Cc1cccnc1OC)CC2`, the cytotoxicity at 10 µM was determined as 15.4%. In the case of `CN(C)CCN1CCOCC2(C1)CN(Cc1ccsc1)CCO2` (configuration not stated), the cytotoxicity at 10 µM is -0.439%. In the case of `Cc1ccc(CN2CCC3(CCCN3S(C)(=O)=O)CC2)s1`, the cytotoxicity at 10 µM was -113%. Next, `CN(C)C[C@@H]1C[C@@H]2CN(C(=O)c3ccoc3)CC[C@@H]2N1CC1CC1`: 6.71%.

For the compound `COCCN1CCCn2c(nc(CNS(C)(=O)=O)cc2=O)C1`, the cytotoxicity at 10 µM was -110%.

`Cc1noc(C)c1CN1CCc2ncc(Cn3cccn3)n2CC1`: the cytotoxicity at 10 µM was found to be 2.65%.

Regarding `COCC(=O)NCc1cc(=O)n2c(n1)CN(Cc1ccccc1)CCC2`, the cytotoxicity at 10 µM was -103%. In the case of `Cc1noc(C)c1CN1C[C@@H]2C[C@H](C(=O)NCC3CC3)N(C)[C@@H]2C1`, the cytotoxicity at 10 µM is -1.24%. As to `Cc1nnc(CN2CCC3(CCC(=O)N(C4CCC(O)CC4)C3)CC2)o1` (configuration not stated), the cytotoxicity at 10 µM is -8.23%. `CC(C)(C)c1ccc(OCC(N)=O)c(CN2C[C@H]3CC(O)C[C@H]3C2)c1` (some centres not stated): the cytotoxicity at 10 µM is -5.28%.
